Assay results reported in ChEMBL document CHEMBL1134619, “Arylcyclopropanecarboxyl guanidines as novel, potent, and selective inhibitors of the sodium hydrogen exchanger isoform-1” (J Med Chem, 2001).
Each block holds one compound with its values, some of them ahead of it.

Key:
[1] = biological target: Sodium/hydrogen exchanger 1 (Homo sapiens, UniProt P19634); test: Screened in AP1 cells expressing human NHE-1 for sodium hydrogen exchange activity; format: functional, cell-based
In short: (§1)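 AP1 cell monolayers expressing the given human NHE isoform, loaded with BCECF-AM (5 µM final, 30 min, room temperature) in NaCl-HEPES pH 7.3. Acid load by NH4Cl-HEPES for 9 min, then washes in Na+-free choline buffer. Drug preincubation 7.5 min, then NaCl added (135 mM final). Fluorescence 485/444 nm excitation ratio (538 nm emission) read after 5 min, minus no-NaCl activity. IC50 from 8-point dose-response curve, mean ± SEM of several experiments.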

[2] = Oral bioavailability in rat; format: ADME, organism-based; details: in vivo
In short: (§2)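 Rats (n = 3) given a single 10 µmol/kg dose either intra-arterially or orally. Plasma samples analysed by LC/MS/MS. PK parameters are means ± SEM of the three animals.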

[3] = Half life period in rats was determined; format: ADME, organism-based; details: rat, in vivo; in short: as §2
[4] = Plasma clearance in rats was determined; format: ADME, organism-based; details: rat; in short: as §2
[5] = Volume distribution at steady state in rats was determined; format: ADME, organism-based; details: rat, in vivo; read-out: VSS; in short: as §2
[6] = biological target: T1, Sodium/hydrogen exchanger 2 (Homo sapiens, UniProt Q9UBY0); test: Compound is screened in AP1 cells expressing human NHE-2 for sodium hydrogen exchange activity; format: functional, cell-based; in short: as §1
T1 sequence (Q9UBY0 whole entry): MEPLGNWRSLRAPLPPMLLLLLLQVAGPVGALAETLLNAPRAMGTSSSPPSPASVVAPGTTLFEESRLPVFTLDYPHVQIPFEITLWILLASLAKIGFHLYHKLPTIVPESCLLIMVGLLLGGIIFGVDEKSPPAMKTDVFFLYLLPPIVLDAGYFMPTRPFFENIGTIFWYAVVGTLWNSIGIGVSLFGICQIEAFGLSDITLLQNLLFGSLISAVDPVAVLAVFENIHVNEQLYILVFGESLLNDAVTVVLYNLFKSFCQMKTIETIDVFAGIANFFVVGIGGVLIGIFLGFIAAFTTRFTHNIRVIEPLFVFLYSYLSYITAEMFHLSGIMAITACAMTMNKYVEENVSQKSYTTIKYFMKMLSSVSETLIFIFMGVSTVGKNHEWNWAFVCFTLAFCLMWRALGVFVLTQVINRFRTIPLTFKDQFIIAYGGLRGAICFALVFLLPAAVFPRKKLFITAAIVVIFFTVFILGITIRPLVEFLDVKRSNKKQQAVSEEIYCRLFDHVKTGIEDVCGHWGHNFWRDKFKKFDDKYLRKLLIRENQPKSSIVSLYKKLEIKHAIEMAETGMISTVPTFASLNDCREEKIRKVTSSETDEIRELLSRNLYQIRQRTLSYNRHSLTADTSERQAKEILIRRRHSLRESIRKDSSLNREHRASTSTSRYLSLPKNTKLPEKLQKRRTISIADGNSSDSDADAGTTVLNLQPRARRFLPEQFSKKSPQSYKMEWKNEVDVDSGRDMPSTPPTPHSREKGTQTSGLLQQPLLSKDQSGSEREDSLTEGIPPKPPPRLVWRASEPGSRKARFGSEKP

[7] = biological target: T2, Sodium/hydrogen exchanger 5 (Homo sapiens, UniProt Q14940); test: Compound is screened in AP1 cells expressing human NHE-5 for sodium hydrogen exchange activity; format: functional, cell-based; in short: as §1
T2 sequence (Q14940 whole entry): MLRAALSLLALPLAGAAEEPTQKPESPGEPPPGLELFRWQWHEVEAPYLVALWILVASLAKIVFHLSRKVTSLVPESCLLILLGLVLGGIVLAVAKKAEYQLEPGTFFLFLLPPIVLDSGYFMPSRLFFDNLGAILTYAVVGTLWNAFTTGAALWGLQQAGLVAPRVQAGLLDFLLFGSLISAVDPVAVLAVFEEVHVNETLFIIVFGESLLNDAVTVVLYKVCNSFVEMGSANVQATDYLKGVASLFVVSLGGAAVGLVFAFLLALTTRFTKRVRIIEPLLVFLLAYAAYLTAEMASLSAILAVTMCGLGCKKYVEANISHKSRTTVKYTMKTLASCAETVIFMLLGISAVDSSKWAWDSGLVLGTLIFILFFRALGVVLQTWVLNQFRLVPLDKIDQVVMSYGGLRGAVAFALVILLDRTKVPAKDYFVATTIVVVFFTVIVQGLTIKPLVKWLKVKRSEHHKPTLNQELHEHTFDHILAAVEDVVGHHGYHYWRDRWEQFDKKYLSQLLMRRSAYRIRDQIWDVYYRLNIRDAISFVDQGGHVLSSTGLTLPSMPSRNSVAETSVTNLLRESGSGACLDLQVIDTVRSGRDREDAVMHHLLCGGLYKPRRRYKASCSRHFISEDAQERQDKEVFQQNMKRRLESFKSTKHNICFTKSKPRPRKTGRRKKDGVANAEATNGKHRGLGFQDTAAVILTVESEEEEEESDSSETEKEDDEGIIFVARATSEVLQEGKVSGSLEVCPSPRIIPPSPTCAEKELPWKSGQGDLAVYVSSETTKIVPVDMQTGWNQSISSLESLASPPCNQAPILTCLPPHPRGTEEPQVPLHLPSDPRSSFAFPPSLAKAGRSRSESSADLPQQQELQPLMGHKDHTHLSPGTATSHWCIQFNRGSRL

[8] = biological target: T3, Sodium/hydrogen exchanger 3 (Homo sapiens, UniProt P48764); test: Compound is screened in AP1 cells expressing human NHE-3 for sodium hydrogen exchange activity; format: functional, cell-based; in short: as §1
T3 sequence (P48764 whole entry): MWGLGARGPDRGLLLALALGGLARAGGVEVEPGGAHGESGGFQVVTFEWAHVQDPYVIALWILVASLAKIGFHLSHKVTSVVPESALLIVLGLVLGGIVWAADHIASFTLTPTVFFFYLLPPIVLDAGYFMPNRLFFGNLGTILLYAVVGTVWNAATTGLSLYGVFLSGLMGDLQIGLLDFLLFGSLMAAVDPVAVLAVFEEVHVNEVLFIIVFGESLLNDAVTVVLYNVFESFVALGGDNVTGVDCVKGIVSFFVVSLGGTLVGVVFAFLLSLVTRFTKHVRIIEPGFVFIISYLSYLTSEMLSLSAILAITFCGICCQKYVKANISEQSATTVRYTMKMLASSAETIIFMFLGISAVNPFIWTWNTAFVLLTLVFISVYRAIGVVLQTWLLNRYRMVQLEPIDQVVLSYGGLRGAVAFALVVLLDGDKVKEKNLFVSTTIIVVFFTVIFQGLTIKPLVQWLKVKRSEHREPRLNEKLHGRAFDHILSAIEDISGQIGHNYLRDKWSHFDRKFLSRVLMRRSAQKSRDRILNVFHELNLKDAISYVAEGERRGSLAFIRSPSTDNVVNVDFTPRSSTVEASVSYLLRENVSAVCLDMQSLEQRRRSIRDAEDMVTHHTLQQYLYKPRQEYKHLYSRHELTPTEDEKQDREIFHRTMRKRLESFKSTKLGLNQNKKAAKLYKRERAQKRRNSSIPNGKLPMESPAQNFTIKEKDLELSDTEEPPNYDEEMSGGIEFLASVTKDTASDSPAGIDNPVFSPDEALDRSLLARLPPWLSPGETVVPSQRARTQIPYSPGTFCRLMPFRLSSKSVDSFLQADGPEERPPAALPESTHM

Sequence of Sodium/hydrogen exchanger 1 (P19634 whole entry, canonical isoform): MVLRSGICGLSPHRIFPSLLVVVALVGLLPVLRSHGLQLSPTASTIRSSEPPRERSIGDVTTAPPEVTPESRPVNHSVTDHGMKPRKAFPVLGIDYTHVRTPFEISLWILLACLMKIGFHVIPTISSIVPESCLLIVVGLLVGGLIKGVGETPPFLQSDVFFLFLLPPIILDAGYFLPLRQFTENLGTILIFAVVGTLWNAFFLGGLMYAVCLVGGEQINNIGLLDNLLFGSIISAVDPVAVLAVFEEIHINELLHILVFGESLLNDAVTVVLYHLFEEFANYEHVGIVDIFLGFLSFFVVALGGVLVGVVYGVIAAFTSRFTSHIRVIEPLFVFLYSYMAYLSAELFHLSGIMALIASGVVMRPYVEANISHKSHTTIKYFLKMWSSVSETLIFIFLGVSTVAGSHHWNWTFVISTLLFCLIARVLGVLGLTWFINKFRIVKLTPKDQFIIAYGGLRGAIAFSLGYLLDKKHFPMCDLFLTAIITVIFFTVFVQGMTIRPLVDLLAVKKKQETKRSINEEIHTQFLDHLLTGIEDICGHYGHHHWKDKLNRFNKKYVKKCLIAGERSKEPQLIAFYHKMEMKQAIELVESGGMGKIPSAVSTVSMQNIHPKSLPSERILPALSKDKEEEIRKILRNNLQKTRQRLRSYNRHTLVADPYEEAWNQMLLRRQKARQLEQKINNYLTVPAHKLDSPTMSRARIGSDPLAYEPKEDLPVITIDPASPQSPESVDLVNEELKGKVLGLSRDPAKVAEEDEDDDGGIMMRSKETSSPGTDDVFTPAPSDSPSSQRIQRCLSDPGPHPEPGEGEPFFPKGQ

SMILES: N=C(N)NC(=O)[C@H]1C[C@@H]1c1cccc([N+](=O)[O-])c1
IC50 [1]: 1600 nM

SMILES: N=C(N)NC(=O)[C@H]1C[C@@H]1c1ccccc1Cl
IC50 [1]: 980 nM

SMILES: CC(C)c1ccc([C@H]2C[C@@H]2C(=O)NC(=N)N)cc1
IC50 [1]: > 30000 nM

SMILES: N=C(N)NC(=O)[C@H]1C[C@@H]1c1ccccc1
IC50 [1]: 3500 nM

SMILES: N=C(N)NC(=O)[C@H]1C[C@@H]1c1ccc(F)cc1
IC50 [1]: 1600 nM

SMILES: N=C(N)NC(=O)[C@H]1C[C@@H]1c1ccc(Cl)cc1
IC50 [1]: 2900 nM

SMILES: COc1cccc([C@H]2C[C@@H]2C(=O)NC(=N)N)c1
IC50 [1]: 540 nM

SMILES: N=C(N)NC(=O)[C@H]1C[C@@H]1c1cccc(Cl)c1
IC50 [1]: 280 nM

SMILES: N=C(N)NC(=O)[C@H]1C[C@@H]1c1ccc([N+](=O)[O-])cc1
IC50 [1]: > 30000 nM

SMILES: CC(C)c1ccc(C(=O)NC(=N)N)cc1S(C)(=O)=O [CARIPORIDE]
IC50 [6]: 62000 nM | IC50 [1]: 3400 nM | IC50 [7]: > 30000 nM | IC50 [8]: > 30000 nM

SMILES: Cc1cc(-n2cccc2)c(S(C)(=O)=O)cc1C(=O)NC(=N)N [ENIPORIDE]
IC50 [6]: 17000 nM | IC50 [1]: 380 nM | IC50 [7]: > 30000 nM | IC50 [8]: > 30000 nM

Compounds with a lower IC50 [1], results first:

IC50 [1]: 32 nM
SMILES: Cc1cc([C@@H]2[C@@H](C(=O)N=C(N)N)C2(C)C)ccc1F

bioavailability [2]: 13% | half-life [3]: 3.4 h | IC50 [1]: 40 nM | clearance [4]: 143 mL/min/kg | Vd [5]: 21 L/kg
SMILES: N=C(N)NC(=O)[C@H]1C[C@@H]1c1cc(Cl)ccc1Cl

IC50 [1]: 17 nM
SMILES: CC(C)c1cc([C@@H]2[C@@H](C(=O)N=C(N)N)C2(C)C)ccc1F

IC50 [1]: 90 nM
SMILES: N=C(N)NC(=O)[C@H]1C[C@@H]1c1ccc(F)c(Br)c1

IC50 [1]: 5 nM
SMILES: CCc1cc([C@@H]2[C@@H](C(=O)NC(=N)N)C2(C)C)ccc1F

bioavailability [2]: 47% | half-life [3]: 8 h | IC50 [1]: 5 nM | clearance [4]: 44 mL/min/kg | Vd [5]: 23 L/kg
SMILES: CC1(C)[C@H](C(=O)N=C(N)N)[C@H]1c1cc(Cl)ccc1Cl

IC50 [1]: 69 nM
SMILES: CC1(C)[C@H](C(=O)N=C(N)N)[C@H]1c1ccccc1

bioavailability [2]: 49% | half-life [3]: 1.3 h | IC50 [1]: 120 nM | clearance [4]: 120 mL/min/kg | Vd [5]: 6 L/kg
SMILES: N=C(N)NC(=O)[C@H]1C[C@@H]1c1cccc2c1CCO2

IC50 [1]: 14 nM
SMILES: CC1(C)[C@H](C(=O)NC(=N)N)[C@H]1c1cccc(Cl)c1

IC50 [1]: 12 nM
SMILES: COc1cccc([C@@H]2[C@@H](C(=O)NC(=N)N)C2(C)C)c1

IC50 [1]: 3 nM
SMILES: CC1(C)[C@H](C(=O)N=C(N)N)[C@H]1c1ccc(F)c(Br)c1

IC50 [1]: 6 nM
SMILES: CC1(C)[C@H](C(=O)NC(=N)N)[C@H]1c1cc(Cl)cc(Cl)c1

IC50 [6]: 1800 nM | bioavailability [2]: 63% | half-life [3]: 3 h | IC50 [1]: 9 nM | clearance [4]: 74 mL/min/kg | Vd [5]: 8.6 L/kg | IC50 [7]: 3360 nM | IC50 [8]: > 30000 nM
SMILES: CC1(C)[C@H](C(=O)N=C(N)N)[C@H]1c1cccc2c1CCO2
